In experiment [1] the test system is K562. Put plainly: Antiproliferative activity against human K562 cells assessed as reduction in cell viability after 48 hrs by MTT assay. Type of experiment: functional, cell-based. The note with it: K562, 48 h. On the technique in general: Tetrazolium dyes change colour on reduction, which living cells bring about.
Experiment [2] has as its target Tyrosine-protein kinase JAK1 (Homo sapiens, UniProt P23458). Put plainly: Inhibition of recombinant human JAK1 using Ulight-CAGAGAIETDKEYYTVKD as substrate measured after 60 mins by LANCE assay. The procedure, abridged: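 Human recombinant JAK enzyme assays run by a contract lab. IC50 was taken from a non-linear curve fit, with all parameters allowed to float. Assays were run in replicate (n>2) and reported as mean ± SD.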

The next experiment addresses Histone deacetylase 2 (Homo sapiens, UniProt Q92769). Put plainly: Inhibition of HDAC2 (unknown origin) using Boc-Lys(acetyl)-AMC as substrate preincubated for 5 mins followed by substrate addition and measured after 30 mins by fluorescence assay.
Experiment [3] has as its target T1, Protein deacetylase HDAC6 (Homo sapiens, UniProt Q9UBN7).
T1 sequence (Q9UBN7 whole entry): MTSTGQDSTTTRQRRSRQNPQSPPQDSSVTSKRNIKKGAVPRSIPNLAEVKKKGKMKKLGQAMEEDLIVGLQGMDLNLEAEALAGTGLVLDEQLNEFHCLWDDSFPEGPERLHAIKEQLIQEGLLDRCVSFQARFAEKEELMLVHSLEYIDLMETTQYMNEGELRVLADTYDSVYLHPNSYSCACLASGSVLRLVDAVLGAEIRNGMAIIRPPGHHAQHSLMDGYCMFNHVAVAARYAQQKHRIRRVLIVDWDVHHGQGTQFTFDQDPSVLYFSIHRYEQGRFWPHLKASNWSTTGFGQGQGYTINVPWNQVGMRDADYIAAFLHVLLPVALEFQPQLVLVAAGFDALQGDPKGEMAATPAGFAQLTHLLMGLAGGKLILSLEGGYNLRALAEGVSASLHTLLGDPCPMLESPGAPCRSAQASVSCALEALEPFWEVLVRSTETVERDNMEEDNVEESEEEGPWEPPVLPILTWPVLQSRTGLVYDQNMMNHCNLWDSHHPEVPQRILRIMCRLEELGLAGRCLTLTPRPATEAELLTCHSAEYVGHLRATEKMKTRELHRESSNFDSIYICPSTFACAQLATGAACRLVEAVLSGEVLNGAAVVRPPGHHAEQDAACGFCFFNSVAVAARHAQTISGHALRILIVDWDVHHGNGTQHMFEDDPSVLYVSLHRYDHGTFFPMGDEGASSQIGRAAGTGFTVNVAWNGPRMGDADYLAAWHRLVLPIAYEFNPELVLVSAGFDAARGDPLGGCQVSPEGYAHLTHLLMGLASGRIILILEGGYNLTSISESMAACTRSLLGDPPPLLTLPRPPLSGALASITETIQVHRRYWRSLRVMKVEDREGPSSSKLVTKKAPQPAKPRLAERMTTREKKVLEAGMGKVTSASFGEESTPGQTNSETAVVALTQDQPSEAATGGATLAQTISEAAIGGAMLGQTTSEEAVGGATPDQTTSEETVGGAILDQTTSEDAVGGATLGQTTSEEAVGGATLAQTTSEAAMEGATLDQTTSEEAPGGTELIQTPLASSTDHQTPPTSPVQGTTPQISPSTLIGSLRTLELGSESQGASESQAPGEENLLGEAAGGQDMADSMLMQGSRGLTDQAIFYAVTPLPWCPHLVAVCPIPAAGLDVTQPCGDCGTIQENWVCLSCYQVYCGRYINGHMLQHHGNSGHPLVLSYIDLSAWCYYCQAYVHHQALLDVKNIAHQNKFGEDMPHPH
The experiment in a line: Inhibition of HDAC6 (unknown origin) using Boc-Lys(acetyl)-AMC as substrate preincubated for 5 mins followed by substrate addition and measured after 30 mins by fluorescence assay.

The next experiment relates to MOLT-4. Put plainly: Antiproliferative activity against human MOLT4 cells assessed as reduction in cell viability after 48 hrs by MTT assay. It counts as functional, cell-based. The note with it: MOLT-4, 48 h. The procedure, abridged:
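Cells kept in RPMI1640 with 10% FBS at 37 °C, 5% CO2. Seeded and grown for 12 h, then exposed to a range of compound concentrations for 48 h. 0.5% MTT added for 4 h, formazan dissolved in DMSO, absorbance read at 570 nm.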

The subject of a further experiment is Jurkat. Put plainly: Antiproliferative activity against human Jurkat cells assessed as reduction in cell viability after 48 hrs by MTT assay. It counts as functional, cell-based.
For experiment [4], the system named is HEL. The experiment in a line: Induction of apoptosis in HEL cells assessed as late apoptotic cells at 1 uM after 24 hrs by Annexin-V/propidium iodide staining-based flow cytometric analysis (reference value: 0.023%). It counts as functional, Homo sapiens. (In general: A flow cytometer gives signals particle by particle.)
Experiment [5] has as its system HEL. The experiment in a line: Induction of apoptosis in HEL cells assessed as necrotic apoptotic cells at 1 uM after 24 hrs by Annexin-V/propidium iodide staining-based flow cytometric analysis (reference value: 0.011%). Type of experiment: functional, Homo sapiens.
Experiment [6] has as its system K562. Put plainly: Induction of apoptosis in human K562 cells assessed as late apoptotic cells at 1 uM after 24 hrs by Annexin-V/propidium iodide staining-based flow cytometric analysis (reference value: 5.87%). It counts as functional.
Experiment [7] relates to K562. Put plainly: Induction of apoptosis in human K562 cells assessed as necrotic apoptotic cells at 1 uM after 24 hrs by Annexin-V/propidium iodide staining-based flow cytometric analysis (reference value: 0.827%). Type of experiment: functional.

Chain of Tyrosine-protein kinase JAK1 (P23458 whole entry): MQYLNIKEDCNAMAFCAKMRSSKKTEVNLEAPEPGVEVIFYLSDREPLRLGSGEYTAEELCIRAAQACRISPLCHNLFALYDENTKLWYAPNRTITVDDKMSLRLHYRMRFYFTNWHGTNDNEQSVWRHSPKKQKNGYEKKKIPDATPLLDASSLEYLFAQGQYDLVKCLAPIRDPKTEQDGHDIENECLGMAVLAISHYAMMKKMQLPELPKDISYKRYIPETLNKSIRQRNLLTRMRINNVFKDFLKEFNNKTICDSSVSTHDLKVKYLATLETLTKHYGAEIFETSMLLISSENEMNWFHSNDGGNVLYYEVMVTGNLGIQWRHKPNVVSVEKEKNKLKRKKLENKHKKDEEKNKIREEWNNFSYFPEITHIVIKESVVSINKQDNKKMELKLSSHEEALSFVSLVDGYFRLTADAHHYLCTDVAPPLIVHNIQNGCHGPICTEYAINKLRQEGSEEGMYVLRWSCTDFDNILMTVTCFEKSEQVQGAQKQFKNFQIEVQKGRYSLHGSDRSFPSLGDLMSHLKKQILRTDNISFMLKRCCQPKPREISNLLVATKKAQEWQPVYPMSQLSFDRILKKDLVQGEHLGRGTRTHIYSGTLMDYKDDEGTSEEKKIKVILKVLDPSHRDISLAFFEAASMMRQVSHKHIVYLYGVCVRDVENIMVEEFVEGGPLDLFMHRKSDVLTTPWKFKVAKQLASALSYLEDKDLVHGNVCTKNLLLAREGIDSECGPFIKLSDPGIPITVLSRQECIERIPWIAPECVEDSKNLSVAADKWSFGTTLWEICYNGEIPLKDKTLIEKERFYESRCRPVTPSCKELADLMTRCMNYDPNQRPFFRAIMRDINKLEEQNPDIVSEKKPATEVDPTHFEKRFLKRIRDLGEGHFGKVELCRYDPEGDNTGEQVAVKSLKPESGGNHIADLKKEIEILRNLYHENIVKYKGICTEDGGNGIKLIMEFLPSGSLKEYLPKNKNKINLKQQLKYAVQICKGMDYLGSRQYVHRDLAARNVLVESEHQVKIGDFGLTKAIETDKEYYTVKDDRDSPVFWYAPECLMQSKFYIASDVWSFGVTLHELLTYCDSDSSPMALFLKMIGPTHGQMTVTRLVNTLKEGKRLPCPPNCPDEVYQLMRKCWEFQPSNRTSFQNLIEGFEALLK
Chain of Histone deacetylase 2 (Q92769 whole entry): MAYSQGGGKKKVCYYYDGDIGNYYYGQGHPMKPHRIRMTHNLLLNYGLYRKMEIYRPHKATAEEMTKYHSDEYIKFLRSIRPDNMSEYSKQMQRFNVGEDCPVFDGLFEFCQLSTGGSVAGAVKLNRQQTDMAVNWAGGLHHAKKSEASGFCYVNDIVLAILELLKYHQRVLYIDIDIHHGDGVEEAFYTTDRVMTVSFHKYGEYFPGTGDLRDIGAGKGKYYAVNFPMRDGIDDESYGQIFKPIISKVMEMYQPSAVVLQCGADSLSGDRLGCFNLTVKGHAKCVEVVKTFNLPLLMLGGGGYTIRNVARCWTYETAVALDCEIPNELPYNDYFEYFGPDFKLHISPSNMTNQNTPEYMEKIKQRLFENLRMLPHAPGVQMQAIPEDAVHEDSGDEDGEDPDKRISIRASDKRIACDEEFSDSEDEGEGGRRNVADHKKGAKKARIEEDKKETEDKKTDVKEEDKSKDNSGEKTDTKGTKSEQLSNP

Turning to `O=C(CCCCCn1cc(Nc2ncc(Cl)c(Nc3ccc(Cl)cc3)n2)cn1)NO`, the half-inhibitory concentration (IC50) in the experiment with K562 [1] turned out to be 490 nM; in [2], 4.8 nM; on Histone deacetylase 2, 120 nM; in experiment [3], 14 nM; in the experiment with MOLT-4, 80 nM; in the experiment with Jurkat it was 60 nM. Moreover, the Activity in the experiment with HEL [4] turned out to be 60%; with HEL [5], 7.97%; with K562 [6], 46.9%; in the experiment on K562 [7] it was 1.07%.

On to `O=C(CCCCCCn1cc(Nc2ncc(Cl)c(Nc3cccc(Cl)c3)n2)cn1)NO`, for which the IC50 worked out at 380 nM in the experiment with K562 [1]; 15 nM in experiment [2]; 130 nM at Histone deacetylase 2; 41 nM in [3]; 130 nM in the experiment with MOLT-4; 100 nM with Jurkat. Besides, the Activity with HEL [4] is given as 68.7%; in the experiment with HEL [5], 2.58%; with K562 [6], 30%; with K562 [7] it was 1.14%.

By IC50 is commonly meant the concentration that inhibits the measured activity by half.
